Published values gathered from unrelated publications.
Protocols differ between the studies behind these lines.
Medium: plasma

For CN1CC[C@@H](c2c(O)cc(O)c3c(=O)cc(-c4ccc(C(F)(F)F)cc4Cl)oc23)[C@@H]1CO, the Tmax was 4.1 h (human; oral, 50 mg, patients).
Cc1ccc(C(=O)Nc2ccc(CN3CCN(C)CC3)c(C(F)(F)F)c2)cc1C#Cc1cnc2[nH]ncc2c1 gave a Tmax of 8 h (human; oral, 40 mg, healthy volunteers).
NS(=O)(=O)OC[C@@H]1C[C@@H](n2ccc3c(N[C@H]4CCc5ccccc54)ncnc32)C[C@@H]1O has a Tmax of 1.13 h (human; intravenous, 15 mg/m², patients).
For C[C@H](O)C(=O)C1=Nc2c(nc(N)[nH]c2=O)NC1, the Tmax was 4 h (human; oral, 20 mg/kg, single dose, healthy volunteers).
For COc1ccc([C@@H](O)c2cc(-c3ncnc4cc(N5CCOCC5)ccc34)c(F)cc2Cl)nn1, the Tmax was 1.08 h (human; oral, 400 mg, single dose, patients).
With CC(C)n1c(Nc2cccnc2)nc2cnc(Nc3ccc(N4CCN(C)CC4)cc3)nc21 the Tmax was 1.5 h (male human; oral, 150 mg, single dose, healthy volunteers).
With Cl.[2H]C([2H])([2H])CC(=O)c1cnc(NC(=O)C2CC2)cc1Nc1cccc(-c2ncn(C([2H])([2H])[2H])n2)c1OC the Tmax was 2.1 h (human; oral, 20 mg, multiple doses, once daily, fasted).
The Tmax of CNC(=O)n1ccc2cc(Oc3ccnc(NC(=O)c4ccc(C5CCN(CCO)CC5)cc4)c3)c(OCCOC)cc21 is reported as 3 h (human; oral, 35 mg, single dose, fasted, healthy volunteers).
The Tmax of Cn1cc(Nc2nc(N)nc(-c3cccc(-n4ccc5cc(C6CC6)cc(F)c5c4=O)c3CO)n2)cn1 is reported as 2 h (human; oral, 300 mg, single dose, fasted, healthy volunteers).
